IDH1 R132H inh: inhibitors of human IDH1 R132H | O75874 | IDH1 R132H reductase, diaphorase/resazurin fluorescence, 60 min | inhibition, % at 10 µM | hit rate 0.18% among 70,000; in the data active = inhibition above about 34%; inconclusive = no clear call, values can overlap the other calls; inactive = below about 11%;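 note: 0% = DMSO and 100% = no enzyme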
T cruzi growth: T. cruzi proliferation inhibition | T. cruzi beta-gal in NIH3T3, GalScreen luminescence, 90 h | inhibition, % at 8.34 µM | hit rate 5.9% among 77,000 | AID 624255;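 active = mean inhibition above about 93%, with at least 55% of replicates each passing it, limit read from the data, passing the limit was not always enough; inconclusive = only one of those two conditions holds; inactive = neither condition holds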
KDM4C inh: inhibitors of human demethylase GASC-1 KDM4C | GST-KDM4C 2-372, H3K9me3 peptide, LANCE TR-FRET | inhibition, % at 12.5 µM | hit rate 0.15% among 96,000;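 active = mean replicate inhibition above about 25%, with at least 55% of replicates also reaching it, limit read from the data, passing the limit was not always enough; inconclusive = only one of those two conditions met; inactive = neither condition met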
Target sequence (Q9H3R0 2-372 limits assumed): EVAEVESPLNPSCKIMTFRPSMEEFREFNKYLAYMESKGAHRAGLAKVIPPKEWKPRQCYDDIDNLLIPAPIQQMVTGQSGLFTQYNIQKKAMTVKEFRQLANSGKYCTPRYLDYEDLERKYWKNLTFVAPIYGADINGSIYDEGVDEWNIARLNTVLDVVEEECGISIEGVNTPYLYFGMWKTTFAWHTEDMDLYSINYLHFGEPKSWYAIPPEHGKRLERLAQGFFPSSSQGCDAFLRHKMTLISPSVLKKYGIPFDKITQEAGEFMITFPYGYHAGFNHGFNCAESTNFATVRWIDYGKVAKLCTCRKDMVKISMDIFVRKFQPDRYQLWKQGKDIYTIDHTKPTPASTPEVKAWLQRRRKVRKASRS
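Compound: one test concentration per compound; Material: GST-GASC-1 enzyme fragment 2-372; Amount: GASC-1 enzyme at 10 nM final in reaction; Also added: H3K9me3 peptide substrate, Fe(II), 2-oxoglutarate; Technique: LANCE TR-FRET; Times: 30 min demethylation and 1 h detection at room temperature.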
Pf Dd2 growth: blocks growth of Plasmodium falciparum Dd2 parasites; P. falciparum Dd2 growth, SYBR Green, 72 h; active compounds read low; activity change, % at 10 µM; hit rate 2.3% among 94,000; in the data active = activity change below about -80%; inconclusive = no clear call, values can overlap the other calls
* marks the source's active call; other numbers are inactive results; ? = inconclusive; . = no result shown; ! = not active in a repeat. An excerpt weighted towards active compounds, which were near 5.9% of everything screened.

SMILES	IDH1 R132H inh	T cruzi growth	KDM4C inh	Pf Dd2 growth
COC(=O)c1ccccc1NC(=O)Cn1cnc2sc(C)c(C)c2c1=O	0	.	.	.
Cc1cc(C)c(NC(=O)CSc2nc(-c3ccccc3)c(-c3ccccc3)[nH]2)c(C)c1	0	.	.	.
N#Cc1cccc(-c2ccc(C3[C@H]4CNC[C@@H]3N4S(=O)(=O)c3ccc(F)cc3)cc2)c1 (stereo not given in full)	.	.	35*!	-12
Cc1ccc(C)c(NC(=O)C2CN(S(=O)(=O)c3ccccc3)CCN2S(=O)(=O)c2ccccc2)c1 (stereo not given)	0	.	.	.
C[C@@H]1CCCCO[C@@H](CN(C)C(=O)Nc2ccc(F)cc2)[C@H](C)CN([C@H](C)CO)C(=O)c2cc(NC(=O)Nc3ccccc3)ccc2O1	.	112*	1	-22
C[C@@H]1CN([C@@H](C)CO)C(=O)c2c(c3ccccc3n2C)-c2ccccc2CO[C@@H]1CN(C)S(=O)(=O)c1ccsc1	3	62	-2	-33
Cc1cc(=O)oc2cc(OC(C)C(=O)Nc3ccccc3[N+](=O)[O-])ccc12 (stereo not given)	0	.	.	.
COc1ccccc1C#Cc1ccc2c(c1)[C@@H]1[C@@H](CCN1C(=O)c1cccc(F)c1)[C@H](CO)N2	.	.	-1	-61
O=C1CN(S(=O)(=O)c2ccccc2)C[C@@H]2[C@H](c3ccc(C#CCc4ccccc4)cc3)[C@@H](CO)N12	.	.	2	-84*
C[C@@H]1CCCCO[C@H](CN(C)C(=O)Nc2ccc(C(F)(F)F)cc2)[C@H](C)CN([C@H](C)CO)C(=O)c2cc(NC(=O)Nc3cccc4ccccc34)ccc2O1	.	78	-2	-87*
Cc1ccc(S(=O)(=O)NCC[C@H]2CC[C@@H](NC(=O)CC3CC3)[C@H](CO)O2)cc1	0	9	1	13
C[C@@H]1CCCCO[C@H](CN(C)Cc2ccc3c(c2)OCO3)[C@H](C)CN([C@@H](C)CO)C(=O)c2cc(N(C)C)ccc2O1	-1	-5	.	-18
C[C@@H]1CCCCO[C@H](CN(C)C(=O)NC2CCCCC2)[C@@H](C)CN([C@@H](C)CO)C(=O)c2cc(NC(=O)Nc3ccc(C(F)(F)F)cc3)ccc2O1	-2	87	-1	-83*
COc1ccc(S(=O)(=O)Nc2ccc3c(c2)CC(=O)N([C@@H](C)CO)C[C@H](C)[C@@H](CN(C)Cc2ccc(C(=O)Nc4ccccc4N)cc2)O3)cc1	0	.	-2	-88*
Cc1ccc(-c2ccc3c(c2)O[C@H](CN(C)C(=O)C2CCC2)[C@@H](C)CN([C@H](C)CO)S3(=O)=O)cc1	.	57	-1	-44
Cc1noc(C)c1NC(=O)Nc1ccc2c(c1)C(=O)N([C@H](C)CO)C[C@@H](C)[C@H](CN(C)C(=O)Nc1ccc(C(F)(F)F)cc1)OCCCC[C@H](C)O2	1	40	-3	-84*
CCN1CCN(c2c(Cl)cccc2NC(=O)COc2ccc(OC)cc2)CC1	0	.	.	.
C[C@@H]1CCCCO[C@@H](CN(C)Cc2ccc(C(=O)Nc3ccccc3N)cc2)[C@@H](C)CN([C@H](C)CO)C(=O)c2cc(NC(=O)c3ccncc3)ccc2O1	1	.	0	-85*
C[C@H]1CN([C@@H](C)CO)C(=O)c2cccc(NC(=O)c3nc4ccccc4s3)c2O[C@@H]1CN(C)S(=O)(=O)c1ccccc1	.	50	0	-81*
C[C@H](CO)N1C[C@H](C)[C@@H](CN(C)C(=O)NC2CCCCC2)Oc2ncc(/C=C/c3ccccc3)cc2C1=O	0	.	0	-84*
C/C=C/c1ccc2c(c1)[C@H]1[C@H](CCN1S(=O)(=O)c1ccccc1C)[C@@H](CO)N2	.	.	-4	-87*
COc1ccc(NC(=O)C(=O)NCCCO)c(OC)c1	0	.	.	.
COc1cc(O)c(C(=O)CCc2ccc(OC)c(OC)c2)c(OC)c1	0	.	.	.
Cc1ccc(-c2ccc([C@@H]3[C@@H]4CN(Cc5ccccc5F)C[C@H]3N4)cc2)cc1	.	.	-3	-87*
C[C@H](CO)N1C[C@H](C)[C@H](CN(C)Cc2ccc(Oc3ccccc3)cc2)Oc2ccc(NS(=O)(=O)c3ccc(Cl)cc3)cc2CC1=O	5	29	-2	-87*
SMILES	IDH1 R132H inh	T cruzi growth	KDM4C inh	Pf Dd2 growth
CN(C)CCCNC(=O)C[C@@H]1CC[C@H]2[C@@H](COC[C@@H](O)CN2CC2CCCC2)O1	.	80	0	.
COc1ccc(S(=O)(=O)N2CC[C@@H]3[C@H]2c2cc(-c4ccc(C#N)cc4)ccc2N[C@@H]3CO)cc1	.	89	0	-91*
O=C(Cn1cc(C(=O)c2cccs2)c2ccccc21)Nc1ccccc1	1	.	.	.
COc1ccc(S(=O)(=O)N(C)C[C@@H]2OCCCC[C@@H](C)Oc3ccc(NC(=O)Nc4ccc(C(F)(F)F)cc4)cc3C(=O)N([C@@H](C)CO)C[C@@H]2C)cc1	.	85	-1	-88*
C=C1C2=C(O[C@H](/C(C)=C/C(C)CC(C)CC)[C@@H](O)[C@@H]2O)C(=O)N1OC (stereo not given in full)	0	.	.	.
C[C@H](CO)N1C[C@H](C)[C@H](CN(C)C(=O)Nc2ccc(C(F)(F)F)cc2)Oc2ccc(NC(=O)Nc3cccc4ccccc34)cc2C1=O	0	88	-1	-83*
C[C@@H]1CCCCO[C@@H](CN(C)Cc2ccc(Cl)c(Cl)c2)[C@H](C)CN([C@H](C)CO)C(=O)c2cc(NC(=O)Nc3ccc(C(F)(F)F)cc3)ccc2O1	0	51	12	-86*
CCc1nc(N2[C@H](C#N)[C@H](c3ccccc3-c3ccccc3F)[C@H]2CO)sc1C	.	.	-4	-86*
CC(C)(C)c1ccc(S(=O)(=O)/C=C/C#N)cc1	82*	.	.	.
C[C@H](CO)N1C[C@H](C)[C@H](CN(C)Cc2ccc(C(F)(F)F)cc2)OCCCC[C@H](C)Oc2ccc(NC(=O)Nc3cccc4ccccc34)cc2C1=O	.	126	-2	26
O=C(COc1cccc([N+](=O)[O-])c1)Nc1cccc(I)c1	0	.	.	.
C[C@@H]1CCCCO[C@@H](CN(C)Cc2ccc(C(F)(F)F)cc2)[C@@H](C)CN([C@@H](C)CO)C(=O)c2cc(NC(=O)Nc3ccccc3)ccc2O1	0	75	0	19
CCCNC(=O)N1[C@H](C#N)[C@H](c2ccc(C#Cc3cccc(F)c3)cc2)[C@H]1CO	.	94	-1	-85*
C[C@@H]1CN([C@@H](C)CO)C(=O)c2cccc(NC(=O)Nc3ccc(F)cc3)c2O[C@H]1CN(C)Cc1ccc(Cl)c(Cl)c1	.	71	-5	-31
Cc1nc2ccccc2nc1OCC(=O)c1ccc(Cl)cc1	1	.	.	.
CCOC(=O)c1sc(NC(=O)CSc2nc3c(c(C(F)(F)F)n2)CCCC3)c(C#N)c1C	0	.	.	.

Screens deposited in PubChem by Broad Institute.
